Source: ChEMBL document CHEMBL4715925, “Sulfamoylbenzamide-based Capsid Assembly Modulators for Selective Inhibition of Hepatitis B Viral Replication” (ACS Med Chem Lett, 2021)
One block for each molecule: values may come before it. Active and inactive are the calls of the source. The rule behind the calls is not given here.

Columns and labels:
[1] = Cytotoxicity against human HepG2 2.2.15 cells assessed as reduction in cell viability incubated for 5 days by MTT assay; format: cell-based; conditions: time 5 day
Procedure, shortened: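 HepG2.2.15 cells were incubated with compound, then cell viability was measured. Mean ± SD of three independent experiments.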

Hepatitis B virus [2] = experiment: Antiviral activity against Hepatitis B genotype D virus infected in HepG2 2.2.15 cells assessed as inhibition of viral DNA incubated for 5 days by qPCR analysis; format: functional, cell-based; conditions: HepG2 2.2.15, 120 h
Procedure, shortened: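 HepG2.2.15 cells were incubated with compound for 5 days. HBV DNA was then purified from the culture supernatant and quantified by real-time PCR.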

[3] = Selectivity index, ratio of CC50 for human […] cells to EC50 for Hepatitis B virus; format: toxicity; conditions: read-out: Ratio CC50/EC50
[4] = Half life in Sprague-Dawley rat at 5 mg/kg, po by LC-MS/MS analysis; format: ADME, organism-based; conditions: in vivo
Procedure, shortened: (§1)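 Male SD rats, 5 mg/kg given i.v. or p.o.; plasma concentration–time courses followed. Parameters: Tmax, Cmax, terminal T1/2, AUClast, AUC to infinity, total plasma clearance, Vss, oral bioavailability (Ft). Values are mean ± SD of at least three independent experiments.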

[5] = Tmax in Sprague-Dawley rat at 5 mg/kg, po by LC-MS/MS analysis; format: ADME, organism-based; conditions: in vivo; procedure, shortened: as §1
[6] = target: Voltage-gated inwardly rectifying potassium channel KCNH2 (Homo sapiens, UniProt Q12809); experiment: Inhibition of human ERG by fluorescence polarization assay
[7] = Cmax in Sprague-Dawley rat at 5 mg/kg, po by LC-MS/MS analysis; format: ADME, organism-based; design: route oral, dose 5 mg/kg; conditions: in vivo; procedure, shortened: as §1
[8] = Stability in human plasma assessed as compound remaining at 5 uM incubated for 4 hrs by LC-MS/MS analysis; format: ADME, cell-free; conditions: read-out: Stabilty
Procedure, shortened: (§2)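 Incubated in rat or human plasma at 37 °C for 4 h; result is % compound remaining. n = 3, mean ± SD.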

Hepatitis B virus [9] = experiment: Induction of recombinant Hepatitis B virus HBc (1-149)-His protein self-assembly expressed in Escherichia coli BL21 (DE3) assessed as spherical shaped particles at 30 uM after 12 hrs of incubation by TEM analysis relative to control; conditions: filed as modulator
Hepatitis B virus [10] = experiment: Induction of recombinant Hepatitis B virus HBc (1-149)-His protein self-assembly expressed in Escherichia coli BL21 (DE3) assessed as long rod-shaped particles at 30 uM after 3 to 5 days of incubation by TEM analysis relative to control; conditions: filed as modulator, time 3-5 day
[11] = Metabolic stability in human liver microsomes assessed as half life at 1 uM incubated for 30 mins by LC-MS/MS analysis; format: ADME, Microsome
Procedure, shortened: (§3)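 Phase-I stability in rat or human liver microsomes, given as % remaining after 30 min, with half-life also derived. n = 3, mean ± SD.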

[12] = Oral bioavailability in Sprague-Dawley rat at 5 mg/kg by LC-MS/MS analysis; format: ADME, organism-based; conditions: in vivo; procedure, shortened: as §1
Cytochrome P450 2C19 = Cytochrome P450 2C19 (Homo sapiens, UniProt P33261); experiment: Inhibition of human liver microsome CYP2C19 using S-mephenytoin as substrate incubated for 20 mins by LC-MS/MS with HPLC analysis; format: ADME, microsomes
Procedure, shortened: (§4)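 Cocktail-substrate assay in human liver microsomes; IC50 reported for CYP1A2, 2C9, 2C19, 2D6 and 3A4. n = 3, mean ± SD.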

[13] = AUC (0 to infinity) in Sprague-Dawley rat at 5 mg/kg, iv by LC-MS/MS analysis; format: ADME, organism-based; design: time infinity, route intravenous, dose 5 mg/kg; conditions: in vivo; procedure, shortened: as §1
[14] = Metabolic stability in rat liver microsomes assessed as compound remaining at 1 uM incubated for 30 mins by LC-MS/MS analysis; format: ADME, Microsome; conditions: read-out: Stabilty; procedure, shortened: as §3
[15] = Metabolic stability in human liver microsomes assessed as compound remaining at 1 uM incubated for 30 mins by LC-MS/MS analysis; format: ADME, Microsome; conditions: read-out: Stabilty; procedure, shortened: as §3
Cytochrome P450 2C9 = Cytochrome P450 2C9 (Homo sapiens, UniProt P11712); experiment: Inhibition of human liver microsome CYP2C9 using tolbutamide as substrate incubated for 20 mins by LC-MS/MS with HPLC analysis; format: ADME, microsomes; procedure, shortened: as §4
Hepatitis B virus [16] = experiment: Induction of recombinant Hepatitis B virus HBc (1-149)-His protein self-assembly expressed in Escherichia coli BL21 (DE3) assessed as short rod-shaped particles at 30 uM after 12 hrs of incubation by TEM analysis relative to control; conditions: filed as modulator
Cytochrome P450 3A4 = Cytochrome P450 3A4 (Homo sapiens, UniProt P08684); experiment: Inhibition of human liver microsome CYP3A4 using […] as substrate incubated for 20 mins by LC-MS/MS with HPLC analysis; format: ADME, microsomes; procedure, shortened: as §4
Hepatitis B virus [17] = experiment: Induction of recombinant Hepatitis B virus HBc (1-149)-His protein self-assembly expressed in Escherichia coli BL21 (DE3) at 30 uM by TEM analysis relative to control; conditions: filed as modulator, time 3-5 day, TDE = time-dependent effect
Cytochrome P450 1A2 = target: T1, Cytochrome P450 1A2 (Homo sapiens, UniProt P05177); experiment: Inhibition of human liver microsome CYP1A2 using phenacetin as substrate incubated for 20 mins by LC-MS/MS with HPLC analysis; format: ADME, microsomes; procedure, shortened: as §4
T1 sequence (P05177 whole entry): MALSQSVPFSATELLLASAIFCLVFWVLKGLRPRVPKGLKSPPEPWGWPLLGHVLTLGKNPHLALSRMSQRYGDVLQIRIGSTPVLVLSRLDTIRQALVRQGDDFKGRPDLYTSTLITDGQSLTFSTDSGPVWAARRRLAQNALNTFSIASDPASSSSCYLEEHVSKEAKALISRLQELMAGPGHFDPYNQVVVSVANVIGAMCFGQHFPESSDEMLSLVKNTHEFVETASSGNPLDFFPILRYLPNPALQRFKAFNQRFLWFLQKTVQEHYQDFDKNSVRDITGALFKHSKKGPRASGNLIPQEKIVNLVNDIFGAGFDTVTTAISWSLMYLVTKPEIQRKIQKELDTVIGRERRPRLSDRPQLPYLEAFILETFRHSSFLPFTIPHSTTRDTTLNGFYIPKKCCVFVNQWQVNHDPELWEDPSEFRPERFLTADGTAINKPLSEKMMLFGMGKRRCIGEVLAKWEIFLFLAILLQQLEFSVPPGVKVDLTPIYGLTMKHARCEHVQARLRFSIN

Cytochrome P450 2D6 = Cytochrome P450 2D6 (Homo sapiens, UniProt P10635); experiment: Inhibition of human liver microsome CYP2D6 using dextromethorphan as substrate incubated for 20 mins by LC-MS/MS with HPLC analysis; format: ADME, microsomes; procedure, shortened: as §4
[18] = Stability in rat plasma assessed as compound remaining at 5 uM incubated for 4 hrs by LC-MS/MS analysis; format: ADME, cell-free; conditions: read-out: Stabilty; procedure, shortened: as §2
[19] = Protein binding in rat plasma at 5 uM incubated for 4 hrs by LC-MS/MS analysis; format: ADME, cell-free; conditions: read-out: PPB (converted)
[20] = Protein binding in human plasma at 5 uM incubated for 4 hrs by LC-MS/MS analysis; format: ADME, cell-free; conditions: read-out: PPB (converted)
[21] = AUClast in Sprague-Dawley rat at 5 mg/kg, po by LC-MS/MS analysis; format: ADME, organism-based; design: time 0 - last, route oral, dose 5 mg/kg; conditions: in vivo; procedure, shortened: as §1
[22] = Clearance in Sprague-Dawley rat at 5 mg/kg, iv by LC-MS/MS analysis; format: ADME, organism-based; conditions: in vivo; procedure, shortened: as §1
Hepatitis B virus [23] = experiment: Induction of recombinant Hepatitis B virus HBc (1-149)-His protein self-assembly expressed in Escherichia coli BL21 (DE3) assessed as longer tubular shaped particles at 30 uM after 3 to 5 days of incubation by TEM analysis relative to control; conditions: filed as modulator, time 3-5 day
[24] = AUC (0 to infinity) in Sprague-Dawley rat at 5 mg/kg, po by LC-MS/MS analysis; format: ADME, organism-based; design: time infinity, route oral, dose 5 mg/kg; conditions: in vivo; procedure, shortened: as §1
[25] = Half life in Sprague-Dawley rat at 5 mg/kg, iv by LC-MS/MS analysis; format: ADME, organism-based; conditions: in vivo; procedure, shortened: as §1
[26] = AUClast in Sprague-Dawley rat at 5 mg/kg, iv by LC-MS/MS analysis; format: ADME, organism-based; design: route intravenous, time 0 - last, dose 5 mg/kg; conditions: in vivo; procedure, shortened: as §1
[27] = Metabolic stability in rat liver microsomes assessed as half life at 1 uM incubated for 30 mins by LC-MS/MS analysis; format: ADME, Microsome; procedure, shortened: as §3
[28] = Volume of distribution at steady state in Sprague-Dawley rat at 5 mg/kg, iv by LC-MS/MS analysis; format: ADME, organism-based; conditions: in vivo, read-out: Vdss; procedure, shortened: as §1

Sequence of Voltage-gated inwardly rectifying potassium channel KCNH2 (Q12809 whole entry): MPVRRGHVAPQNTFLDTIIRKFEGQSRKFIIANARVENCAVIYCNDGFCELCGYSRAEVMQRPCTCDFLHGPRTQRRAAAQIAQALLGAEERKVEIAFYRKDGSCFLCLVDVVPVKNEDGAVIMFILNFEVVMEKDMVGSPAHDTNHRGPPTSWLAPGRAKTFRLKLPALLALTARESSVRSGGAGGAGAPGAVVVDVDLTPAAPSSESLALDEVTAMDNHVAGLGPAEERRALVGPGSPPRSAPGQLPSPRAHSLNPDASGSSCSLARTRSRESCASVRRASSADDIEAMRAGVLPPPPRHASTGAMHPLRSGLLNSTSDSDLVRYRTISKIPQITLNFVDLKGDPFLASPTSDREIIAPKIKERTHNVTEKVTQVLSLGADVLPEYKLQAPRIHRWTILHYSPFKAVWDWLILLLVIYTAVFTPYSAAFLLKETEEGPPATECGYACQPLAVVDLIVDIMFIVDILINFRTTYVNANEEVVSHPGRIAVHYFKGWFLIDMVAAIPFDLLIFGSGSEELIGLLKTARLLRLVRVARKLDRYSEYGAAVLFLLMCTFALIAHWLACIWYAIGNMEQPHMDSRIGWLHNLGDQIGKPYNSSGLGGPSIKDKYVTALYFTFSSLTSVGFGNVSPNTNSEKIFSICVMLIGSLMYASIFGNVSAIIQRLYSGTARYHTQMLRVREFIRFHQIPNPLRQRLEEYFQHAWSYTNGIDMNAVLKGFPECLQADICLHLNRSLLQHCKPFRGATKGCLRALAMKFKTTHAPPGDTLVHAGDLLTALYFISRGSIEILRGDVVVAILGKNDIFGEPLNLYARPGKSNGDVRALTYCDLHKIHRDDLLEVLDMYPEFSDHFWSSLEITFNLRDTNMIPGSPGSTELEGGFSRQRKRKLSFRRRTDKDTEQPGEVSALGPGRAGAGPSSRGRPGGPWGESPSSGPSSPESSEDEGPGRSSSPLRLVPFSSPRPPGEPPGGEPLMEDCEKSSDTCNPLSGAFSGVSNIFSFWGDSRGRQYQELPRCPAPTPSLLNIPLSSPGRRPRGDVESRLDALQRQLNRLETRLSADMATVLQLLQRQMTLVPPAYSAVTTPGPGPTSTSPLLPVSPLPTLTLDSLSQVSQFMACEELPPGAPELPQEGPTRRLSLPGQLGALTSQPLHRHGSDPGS
Sequence of Cytochrome P450 2C9 (P11712 whole entry): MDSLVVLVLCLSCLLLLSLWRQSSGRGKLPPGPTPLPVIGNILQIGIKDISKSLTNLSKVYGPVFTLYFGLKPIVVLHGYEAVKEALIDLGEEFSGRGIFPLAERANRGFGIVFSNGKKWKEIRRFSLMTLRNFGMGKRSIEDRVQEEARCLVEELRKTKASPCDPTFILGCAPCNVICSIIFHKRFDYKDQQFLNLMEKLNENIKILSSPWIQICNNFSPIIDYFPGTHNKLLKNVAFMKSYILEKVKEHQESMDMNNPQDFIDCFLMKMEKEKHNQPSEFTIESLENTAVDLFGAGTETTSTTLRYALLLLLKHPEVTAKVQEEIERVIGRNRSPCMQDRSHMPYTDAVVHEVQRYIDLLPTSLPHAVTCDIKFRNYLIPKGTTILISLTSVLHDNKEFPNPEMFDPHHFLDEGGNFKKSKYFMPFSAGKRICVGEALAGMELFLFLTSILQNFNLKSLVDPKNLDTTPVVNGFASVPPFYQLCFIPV
Sequence of Cytochrome P450 2C19 (P33261 whole entry): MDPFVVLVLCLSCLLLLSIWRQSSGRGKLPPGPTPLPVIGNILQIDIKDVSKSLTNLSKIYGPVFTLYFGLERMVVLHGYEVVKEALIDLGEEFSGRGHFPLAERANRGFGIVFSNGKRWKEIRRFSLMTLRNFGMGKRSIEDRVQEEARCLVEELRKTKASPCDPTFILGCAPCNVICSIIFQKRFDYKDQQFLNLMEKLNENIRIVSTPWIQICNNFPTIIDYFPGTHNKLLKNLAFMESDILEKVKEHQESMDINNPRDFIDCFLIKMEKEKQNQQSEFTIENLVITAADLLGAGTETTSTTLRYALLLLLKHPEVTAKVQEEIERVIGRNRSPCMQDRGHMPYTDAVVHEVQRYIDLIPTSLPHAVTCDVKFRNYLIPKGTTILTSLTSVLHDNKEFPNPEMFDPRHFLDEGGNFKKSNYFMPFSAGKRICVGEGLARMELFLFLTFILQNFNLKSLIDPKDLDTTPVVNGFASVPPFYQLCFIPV
Sequence of Cytochrome P450 2D6 (P10635 whole entry): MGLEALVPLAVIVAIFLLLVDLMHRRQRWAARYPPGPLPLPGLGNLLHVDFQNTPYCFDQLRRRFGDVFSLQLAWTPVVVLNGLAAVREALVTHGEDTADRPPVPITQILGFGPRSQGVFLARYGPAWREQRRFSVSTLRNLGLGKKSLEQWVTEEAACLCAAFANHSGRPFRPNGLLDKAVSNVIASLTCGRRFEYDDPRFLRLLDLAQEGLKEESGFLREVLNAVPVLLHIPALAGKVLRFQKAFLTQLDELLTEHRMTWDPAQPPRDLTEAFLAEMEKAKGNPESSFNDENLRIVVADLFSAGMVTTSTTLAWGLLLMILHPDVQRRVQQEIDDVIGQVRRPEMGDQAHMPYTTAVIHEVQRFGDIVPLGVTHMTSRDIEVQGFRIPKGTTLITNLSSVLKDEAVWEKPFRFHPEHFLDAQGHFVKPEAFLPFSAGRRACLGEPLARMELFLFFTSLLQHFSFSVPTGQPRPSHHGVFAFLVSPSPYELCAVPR
Sequence of Cytochrome P450 3A4 (P08684 whole entry): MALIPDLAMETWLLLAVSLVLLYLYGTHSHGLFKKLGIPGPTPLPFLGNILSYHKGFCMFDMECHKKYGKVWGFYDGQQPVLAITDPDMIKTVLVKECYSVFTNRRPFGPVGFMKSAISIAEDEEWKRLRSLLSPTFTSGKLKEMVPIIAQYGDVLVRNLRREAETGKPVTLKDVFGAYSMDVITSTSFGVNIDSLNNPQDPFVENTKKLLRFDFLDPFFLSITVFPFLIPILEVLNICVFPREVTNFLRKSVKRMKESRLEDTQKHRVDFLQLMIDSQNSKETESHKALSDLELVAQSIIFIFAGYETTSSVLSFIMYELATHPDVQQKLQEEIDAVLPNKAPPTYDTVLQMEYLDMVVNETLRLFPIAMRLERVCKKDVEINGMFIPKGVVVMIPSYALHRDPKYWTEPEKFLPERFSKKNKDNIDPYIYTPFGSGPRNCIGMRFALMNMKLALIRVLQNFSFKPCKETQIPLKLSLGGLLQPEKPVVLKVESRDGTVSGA

SMILES: N#Cc1cc(NC(=O)c2cc(S(=O)(=O)N3CCC(O)CC3)c(F)cc2N)ccc1Cl
CC50 at 120 h [1]: > 900 µM
EC50 (Hepatitis B virus [2]): > 3.3 µM

SMILES: Nc1cc(F)c(S(=O)(=O)N2CCC(O)CC2)cc1C(=O)Nc1ccc(C(F)(F)F)c(Cl)c1
CC50 at 120 h [1]: 8.7 µM
EC50 (Hepatitis B virus [2]): > 3.3 µM

SMILES: Nc1cc(F)c(S(=O)(=O)N2CCC(O)CC2)cc1C(=O)Nc1ccc(F)c(C(F)(F)F)c1
CC50 at 120 h [1]: 47.3 µM
EC50 (Hepatitis B virus [2]): 2.18 µM
selectivity ratio [3]: 21.7

SMILES: Nc1cc(F)c(S(=O)(=O)N2CCC(O)CC2)cc1C(=O)Nc1ccc(Cl)c(C(F)F)c1
CC50 at 120 h [1]: 30.1 µM
EC50 (Hepatitis B virus [2]): > 3.3 µM

The next molecules have a lower EC50 (Hepatitis B virus [2]) than those just listed; values first:

EC50 (Hepatitis B virus [2]): 1.08 µM
SMILES: N#Cc1cc(NC(=O)c2cc(S(=O)(=O)N3CCC(O)CC3)c(F)cc2N)ccc1F
CC50 at 120 h [1]: > 900 µM
selectivity ratio [3]: > 833

EC50 (Hepatitis B virus [2]): 1.04 µM
SMILES: O=C(Nc1cc(F)c(F)c(F)c1)c1ccc(F)c(S(=O)(=O)N2CCC(O)CC2)c1
CC50 at 120 h [1]: 8.6 µM
selectivity ratio [3]: 8.3

EC50 (Hepatitis B virus [2]): 0.83 µM
SMILES: Nc1cc(F)c(S(=O)(=O)N2CCC(O)CC2)cc1C(=O)Nc1cccc(F)c1
CC50 at 120 h [1]: 29.3 µM
selectivity ratio [3]: 35.3

half-life [4]: 3.84 h
Tmax [5]: 1.67 h
Cmax [7]: 480 ng/mL
remaining at 4 h, 5 µM [8]: 93.6%
Activity (Hepatitis B virus [9]): Active
Activity (Hepatitis B virus [10]): Active
half-life at 1 µM [11]: 1.24 h
bioavailability [12]: 84.2%
IC50 (Cytochrome P450 2C19): 18.3 µM
AUC(0-inf) [13]: 2500 ng·h/mL
remaining at 0.5 h, 1 µM [14]: 67.9%
remaining at 0.5 h, 1 µM [15]: 68.1%
IC50 (Cytochrome P450 2C9): 25 µM
Activity (Hepatitis B virus [16]): Active
IC50 (Cytochrome P450 3A4): 41 µM
inhibition (Hepatitis B virus [17]): Tde
IC50 (Cytochrome P450 1A2): > 100 µM
IC50 (Cytochrome P450 2D6): 29.3 µM
remaining at 4 h, 5 µM [18]: 84.6%
fraction unbound at 4 h, 5 µM [19]: 0.073
fraction unbound at 4 h, 5 µM [20]: 0.035
AUC(0-t) [21]: 2080 ng·h/mL
clearance [22]: 34.2 mL/min/kg
Activity (Hepatitis B virus [23]): Active
EC50 (Hepatitis B virus [2]): 0.3 µM
AUC(0-inf) [24]: 2100 ng·h/mL
half-life [25]: 1.22 h
AUC(0-t) [26]: 2450 ng·h/mL
half-life at 1 µM [27]: 0.867 h
Vd [28]: 2.88 L/kg
SMILES: Nc1cc(F)c(S(=O)(=O)N2CCC(O)CC2)cc1C(=O)Nc1ccc(F)c(F)c1
IC50 [6]: 50 µM
CC50 at 120 h [1]: 16 µM
selectivity ratio [3]: 53.3
